Assay results pooled from the literature.
MAL12: Alpha-glucosidase MAL12 (MAL12, Saccharomyces cerevisiae S288c, UniProt P53341)
FABP1: Fatty acid-binding protein, liver (FABP1, Homo sapiens, UniProt P07148)
SQLE: Squalene monooxygenase (SQLE, Homo sapiens, UniProt Q14534)

Structure (SMILES) | target | assay | conditions | IC50 [µM]
CC[N+](CC)(CC)Cc1ccccc1.CC[N+](CC)(CC)Cc1ccccc1.[Br][Co-2]([Br])([Br])[Br] | Tyrosine-protein phosphatase non-receptor type 1 (PTPN1, Homo sapiens, UniProt P18031) | enzyme activity, inhibitor |  | 10.9
CC1(C)CC(=O)C2=C(C1)n1c(=O)c3ccccc3c(=O)n1C2c1cn(-c2ccccc2)nc1-c1ccc(O)cc1 (centres unmarked) | MAL12 | enzyme activity, inhibitor, absorbance |  | 108
CCCOc1ccc2c(c1)O/C(=C\c1cc(C)c(OC(C)(C)C(=O)O)c(C)c1)C2=O | FABP1 | cell-free assay, inhibitor, fluorescence | pH 7.4 | 4.8
C[C@H]1CN(C(=O)CC#N)[C@]12CCN(c1ncnc3[nH]ccc13)C2 | Solute carrier family 22 member 6 (SLC22A6, Homo sapiens, UniProt Q4U2R8) | transporter uptake, inhibitor |  | 1.59
CCCOc1ccc2c(c1)O/C(=C\c1ccc(OC(C)(C)C(=O)O)c(F)c1)C2=O | FABP1 | cell-free assay, inhibitor, fluorescence | pH 7.4 | 9.2
C[C@H]1CN(C(=O)Nc2ccc(C(F)(F)F)cc2)CCN1c1ccnc(Nc2ccc(Cl)cc2)n1 | MAL12 | enzyme activity, inhibitor, absorbance | pH 6.9 | 1.1
COc1cc(-c2oc3cc(O)cc(O)c3c(=O)c2O)ccc1O | SQLE | enzyme activity, inhibitor, radiometric |  | 11.5
COc1ccc(NC(=O)N2CCN(c3ccnc(Nc4ccc(Cl)cc4)n3)[C@H](C)C2)cc1 | MAL12 | enzyme activity, inhibitor, absorbance | pH 6.9 | 23.4
N=C(N)c1ccc2cc(OC(=O)c3ccc(N=C(N)N)cc3)ccc2c1 | Coagulation factor IX (F9, Homo sapiens, UniProt P00740) | enzyme activity, inhibitor |  | 0.086
C[C@H]1CN(C(=O)Nc2ccc(C(F)(F)F)cc2)CCN1c1ccnc(Nc2cccc(O)c2)n1 | MAL12 | enzyme activity, inhibitor, absorbance | pH 6.9 | 2.05
CC(=O)C1=C(C)n2c(=O)c3ccccc3c(=O)n2C1c1cn(-c2ccccc2)nc1-c1ccc(Br)cc1 (centres unmarked) | MAL12 | enzyme activity, inhibitor, absorbance |  | 18.6
CCOc1ccc2c(c1)O/C(=C\c1cc(C)c(OC(C)(C)C(=O)O)c(C)c1)C2=O | FABP1 | cell-free assay, inhibitor, fluorescence | pH 7.4 | 8.6
CN1CCC(CNc2ccc3ncc(-c4cccc(OC(F)(F)F)c4)n3n2)CC1 | Alpha-1A adrenergic receptor (ADRA1A, Homo sapiens, UniProt P35348) | calcium signal, antagonist |  | 4.81
Nc1ccn(C[C@@H](CO)OCP(=O)(O)O)c(=O)n1 | Solute carrier family 22 member 6 (SLC22A6, Homo sapiens, UniProt Q4U2R8, F438Y) | transporter uptake, inhibitor, fluorescence |  | 1400
CCCOc1ccc2c(c1)O/C(=C\c1ccc(OC(C)C(=O)O)cc1)C2=O (centres unmarked) | FABP1 | cell-free assay, inhibitor, fluorescence | pH 7.4 | 10.4
C[C@H]1CN(C(=O)Nc2ccc(C(F)(F)F)cc2)CCN1c1ccnc(Nc2ccc(Cl)c(O)c2)n1 | MAL12 | enzyme activity, inhibitor, absorbance | pH 6.9 | 0.44
CCN(CC)C(C)CN1c2ccccc2Sc2ccccc21 (centres unmarked) | SQLE | enzyme activity, inhibitor, absorbance | pH 7.4, with preincubation | 1.69
C[C@H]1CN(C(=O)Nc2ccc(C(F)(F)F)cc2)CCN1c1ccnc(Nc2ccccc2Cl)n1 | MAL12 | enzyme activity, inhibitor, absorbance | pH 6.9 | 4.21
OCCN1CCN(CCCN2c3ccccc3Sc3ccc(C(F)(F)F)cc32)CC1 | SQLE | enzyme activity, inhibitor, absorbance | pH 7.4, with preincubation | 12.3
CCCCOc1ccc2c(c1)O/C(=C\c1cc(C)c(OC(C)(C)C(=O)O)c(C)c1)C2=O | FABP1 | cell-free assay, inhibitor, fluorescence | pH 7.4 | 5.3
Cc1ccc(NC(=O)N2CCN(c3ccnc(Nc4ccc(Cl)cc4)n3)[C@@H](C)C2)cc1 | MAL12 | enzyme activity, inhibitor, absorbance | pH 6.9 | 2.42
Cc1cc(/C=C2\Oc3cc(OCCC(C)C)ccc3C2=O)cc(C)c1OC(C)(C)C(=O)O | FABP1 | cell-free assay, inhibitor, fluorescence | pH 7.4 | 9.6
CC1CN(C(=O)Nc2ccc(Cl)c(Cl)c2)CCN1c1ccnc(Nc2ccc(Cl)cc2)n1 (centres unmarked) | MAL12 | enzyme activity, inhibitor, absorbance | pH 6.9 | 2.41
COc1cc(C2Oc3cc([C@H]4Oc5cc(O)cc(O)c5C(=O)[C@@H]4O)ccc3OC2CO)ccc1O (some centres unmarked) | SQLE | enzyme activity, inhibitor, radiometric |  | 1.88
CCCOc1ccc2c(c1)O/C(=C\c1ccc(OC(C)(C)C(=O)O)c(C)c1)C2=O | FABP1 | cell-free assay, inhibitor, fluorescence | pH 7.4 | 5.8
O=C1C[C@@H](c2ccc(O)cc2)Oc2cc(O)cc(O)c21 | SQLE | enzyme activity, inhibitor, radiometric |  | 6.52
NC/C(=C\F)COc1cccc(Cn2c(=S)[nH]c(=O)c3[nH]cnc32)c1 | Amine oxidase [flavin-containing] A (MAOA, Homo sapiens, UniProt P21397) | enzyme activity, inhibitor |  | > 30
COc1ccc(Cl)cc1C(=O)NCCc1ccc(S(=O)(=O)NC(=O)NC2CCCCC2)cc1 | Solute carrier family 22 member 6 (SLC22A6, Homo sapiens, UniProt Q4U2R8, F442A) | transporter uptake, inhibitor, fluorescence |  | 17.7
NS(=O)(=O)c1ccc(-n2nc(C(=O)NN=Cc3ccc(O)cc3)cc2-c2ccccc2)cc1 | Focal adhesion kinase 1 (PTK2, Homo sapiens, UniProt Q05397) | enzyme activity, inhibitor, ELISA |  | 17.1
